Assay results from ChEMBL document CHEMBL1275561, “In vitro activities of doripenem, a new broad-spectrum carbapenem, against recently collected clinical anaerobic isolates, with emphasis on the Bacteroides fragilis group” (2008).
“And” between values parts separate entries of the source, which are not always exact repeats. Identical values can stand only once.

Legend:
Type in all cases: functional
Propionibacterium [1] = assay: Antimicrobial activity against Propionibacterium sp. assessed as resistant isolates by agar dilution method
Summary of the method: (§1)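 Agar dilution following CLSI on brucella agar with 5% lysed defibrinated sheep blood and 1 μg/ml vitamin K1, plates made on test day. Log-phase cells at 0.5 McFarland, about 10^5 CFU/spot by Steers replicator, 48 h anaerobic at 37°C. MIC read as the lowest concentration causing a marked growth change versus control. Resistance counted by CLSI anaerobe breakpoints. Eubacterium lentum ATCC 43055 served as control.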

Cutibacterium acnes [2] = assay: Antimicrobial activity against Propionibacterium acnes by agar dilution method in presence of beta-lactamase inhibitor Tazobactam
Summary of the method: (§2)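 Log-phase isolates were adjusted to 0.5 McFarland, and about 10^5 CFU/spot was delivered by Steers replicator. Plates were incubated anaerobically at 37°C for 48 h. MIC was the lowest concentration giving a marked growth change versus the control plate. Eubacterium lentum ATCC 43055 was the QC strain, with repeats when out of range.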

[3] = tested on: Peptoniphilus asaccharolyticus; assay: Antimicrobial activity against Peptoniphilus asaccharolyticus assessed as resistant isolates by agar dilution method; conditions: pooled result: one value given for 4 cell lines, strains, targets or settings; summary of the method: as §1
Parabacteroides merdae = assay: Antimicrobial activity against Bacteroides merdae assessed as resistant isolates by agar dilution method
Summary of the method: (§3)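 CLSI agar dilution on enriched brucella agar (5% lysed defibrinated sheep blood, 1 μg/ml vitamin K1), plates made on test day. Log-phase inocula adjusted to 0.5 McFarland; about 10^5 CFU/spot by Steers replicator. Incubated anaerobically at 37°C for 48 h. MIC was the lowest concentration giving a marked change in growth versus the drug-free control plate. Resistance rates used CLSI anaerobe breakpoints. Controls were B. fragilis ATCC 25285 and B. thetaiotaomicron ATCC 29741.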

[4] = tested on: Peptoniphilus asaccharolyticus; assay: Antimicrobial activity against Peptoniphilus asaccharolyticus by agar dilution method in presence of beta-lactamase inhibitor Tazobactam
Summary of the method: (§4)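 Gram-positive anaerobes were tested by CLSI agar dilution on brucella agar enriched with 5% lysed defibrinated sheep blood and 1 μg/ml vitamin K1. Inoculum was log-phase growth at 0.5 McFarland, about 10^5 CFU/spot by replicator. Incubation was anaerobic, 37°C, 48 h. MIC was the lowest concentration with a marked growth change versus the drug-free plate. Eubacterium lentum ATCC 43055 was the control, and tests were repeated if it fell outside the CLSI range.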

Bacteroides caccae = assay: Antimicrobial activity against Bacteroides caccae assessed as resistant isolates by agar dilution method; summary of the method: as §3
[5] = tested on: Parabacteroides distasonis; assay: Antimicrobial activity against Bacteroides distasonis assessed as resistant isolates by agar dilution method; summary of the method: as §3
Bacteroides nordii = assay: Antimicrobial activity against Bacteroides nordii assessed as resistant isolates by agar dilution method; summary of the method: as §3
Propionibacterium [6] = assay: Antimicrobial activity against Propionibacterium sp. by agar dilution method in presence of beta-lactamase inhibitor Tazobactam; summary of the method: as §2
[Clostridium] innocuum = Antimicrobial activity against Clostridium innocuum assessed as resistant isolates by agar dilution method; conditions: pooled result: one value given for 4 cell lines, strains, targets or settings
Finegoldia magna [7] = assay: Antimicrobial activity against Finegoldia magna by agar dilution method in presence of beta-lactamase inhibitor Tazobactam; summary of the method: as §4
Clostridioides difficile = assay: Antimicrobial activity against Clostridium difficile by agar dilution method in presence of beta-lactamase inhibitor Tazobactam; summary of the method: as §4
Peptostreptococcus sp. = assay: Antimicrobial activity against Peptostreptococcus sp. by agar dilution method in presence of beta-lactamase inhibitor Tazobactam; summary of the method: as §2
Anaerococcus prevotii = assay: Antimicrobial activity against Anaerococcus prevotii by agar dilution method in presence of beta-lactamase inhibitor Tazobactam; summary of the method: as §4
Parvimonas micra = assay: Antimicrobial activity against Micromonas micros by agar dilution method in presence of beta-lactamase inhibitor Tazobactam; summary of the method: as §4
Bacteroides uniformis = assay: Antimicrobial activity against Bacteroides uniformis assessed as resistant isolates by agar dilution method; summary of the method: as §3
Phocaeicola vulgatus = assay: Antimicrobial activity against Bacteroides vulgatus assessed as resistant isolates by agar dilution method; summary of the method: as §3
Bacteroides ovatus = assay: Antimicrobial activity against Bacteroides ovatus assessed as resistant isolates by agar dilution method; summary of the method: as §3
Bacteroides fragilis = assay: Antimicrobial activity against Bacteroides fragilis assessed as resistant isolates by agar dilution method; summary of the method: as §3
Bacteroides eggerthii = assay: Antimicrobial activity against Bacteroides eggerthii assessed as resistant isolates by agar dilution method; summary of the method: as §3
[8] = tested on: Bacteroides thetaiotaomicron; assay: Antimicrobial activity against Bacteroides thetaiotaomicron assessed as resistant isolates by agar dilution method; summary of the method: as §3
Finegoldia magna [9] = assay: Antimicrobial activity against Finegoldia magna assessed as resistant isolates by agar dilution method; summary of the method: as §1
Cutibacterium acnes [10] = assay: Antimicrobial activity against Propionibacterium acnes assessed as resistant isolates by agar dilution method; summary of the method: as §1

**Q.** How did the Activity (Propionibacterium [1]) turn out when `CCN1CCN(C(=O)N[C@@H](C(=O)N[C@@H]2C(=O)N3[C@@H]2SC(C)(C)[C@@H]3C(=O)O)c2ccccc2)C(=O)C1=O` [PIPERACILLIN] was run?
**A.** 0%

**Q.** And the MIC (Cutibacterium acnes [2])?
**A.** 0.25 µg/mL and 0.5 µg/mL

**Q.** And the MIC (Cutibacterium acnes [2]; Cutibacterium acnes, read-out: MIC)?
**A.** 0.25 µg/mL

**Q.** And the Activity [3]?
**A.** 0%

**Q.** And the Activity (Parabacteroides merdae)?
**A.** 0%

**Q.** And the MIC [4]?
**A.** 0.5 µg/mL

**Q.** What about the MIC ([4]; Peptoniphilus asaccharolyticus, read-out: MIC) of the same compound?
**A.** 0.5 µg/mL

**Q.** What about the Activity (Bacteroides caccae) of the same compound?
**A.** 0%

**Q.** What about the Activity [5] of the same compound?
**A.** 0%

**Q.** What about the Activity (Bacteroides nordii) of the same compound?
**A.** 0%

**Q.** And the MIC (Propionibacterium [6])?
**A.** 0.25 µg/mL and 0.5 µg/mL

**Q.** What about the MIC (Propionibacterium [6]; Propionibacterium, read-out: MIC) of the same compound?
**A.** 0.25 µg/mL

**Q.** What about the Activity ([Clostridium] innocuum) of the same compound?
**A.** 5.6%

**Q.** What about the MIC (Finegoldia magna [7]) of the same compound?
**A.** 0.5 µg/mL

**Q.** What about the MIC (Finegoldia magna [7]; Finegoldia magna, read-out: MIC) of the same compound?
**A.** 0.5 µg/mL

**Q.** What about the MIC (Clostridioides difficile) of the same compound?
**A.** 2 µg/mL

**Q.** And the MIC (Peptostreptococcus sp.)?
**A.** 0.5 µg/mL

**Q.** What about the MIC (Peptostreptococcus sp.; Peptostreptococcus sp., read-out: MIC) of the same compound?
**A.** 0.5 µg/mL

**Q.** What about the MIC (Anaerococcus prevotii) of the same compound?
**A.** 0.5 µg/mL

**Q.** What about the MIC (Anaerococcus prevotii; Anaerococcus prevotii, read-out: MIC) of the same compound?
**A.** 0.5 µg/mL

**Q.** What about the MIC (Parvimonas micra) of the same compound?
**A.** 0.5 µg/mL

**Q.** And the MIC (Parvimonas micra; Parvimonas micra, read-out: MIC)?
**A.** 0.5 µg/mL

**Q.** And the Activity (Bacteroides uniformis)?
**A.** 0%

**Q.** What about the Activity (Phocaeicola vulgatus) of the same compound?
**A.** 0%

**Q.** What about the Activity (Bacteroides ovatus) of the same compound?
**A.** 0%

**Q.** What about the Activity (Bacteroides fragilis) of the same compound?
**A.** 1%

**Q.** What about the Activity (Bacteroides eggerthii) of the same compound?
**A.** 0%

**Q.** And the Activity [8]?
**A.** 1.3%

**Q.** And the Activity (Finegoldia magna [9])?
**A.** 0%

**Q.** What about the Activity (Cutibacterium acnes [10]) of the same compound?
**A.** 0%
